Experimental data: ChEMBL document CHEMBL4261601, “Discovery and lead identification of quinazoline-based BRD4 inhibitors” (Bioorg Med Chem Lett, 2018)

How the values were obtained:
[1] = target: Bromodomain-containing protein 4 (Homo sapiens, UniProt O60885); assay: Displacement of biotinylated acetylated peptide from recombinant human partial length BRD4 long isoform bromodomain 1/2 (N44 to E460 residues) expressed in Escherichia coli BL21 measured after 1 hr by Bromoscan method
MV4-11 = assay: Cytotoxicity against human MV411 cells after 72 hrs by CellTiter-Glo assay; type: functional, cell-based; conditions: MV4-11, 72 h
Mus musculus = assay: Cmax in CD-1 mouse at 10 mg/kg, po measured after 5 mins; type: ADME, organism-based; parameters: dose 10 mg/kg, route oral; conditions: in vivo
[2] = AUC (0 to infinity) in CD-1 mouse at 10 mg/kg, po; type: ADME, organism-based; parameters: dose 10 mg/kg, time infinity, route oral; conditions: CD-1, mouse, in vivo
In short: (§1)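 CD-1 mice (n = 3) received a single oral dose of 10 mg/kg. Plasma drug levels were followed over time to derive AUC0–∞, t1/2 and oral bioavailability (F%), the last relative to the iv arm.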

[3] = Half life in CD-1 mouse at 10 mg/kg, po; type: ADME, organism-based; conditions: in vivo; in short: as §1

SMILES | Kd [1] | IC50 (MV4-11) | Cmax (Mus musculus) | AUC(0-inf) [2] | half-life [3]
CN(C)CCN1CCN(c2nc(NCc3cccc(Cl)c3)c3cc(-c4ccc(O)nc4)ccc3n2)CC1 | 0.55 µM | 6.07 µM | – | – | –
Cc1noc(C)c1-c1ccc2nc(N(C)CCN(C)C)nc(NCc3cccc(Cl)c3)c2c1 | 0.11 µM | 2.97 µM | – | – | –
Cc1noc(C)c1-c1ccc2nc(C(=O)NCc3cnn(C)c3)nc(NCc3cccc(Cl)c3)c2c1 | 0.059 µM | 1.27 µM | – | – | –
CN(C)CCN1CCN(c2nc(NCc3cccc(Cl)c3)c3cc(-c4ccn(C)c(=O)c4)ccc3n2)CC1 | 7.1 µM | 6.89 µM | – | – | –
Cc1noc(C)c1-c1ccc2nc(N3CCN(CCN(C)C)CC3)nc(NCCc3ccc(Cl)cc3)c2c1 | 3 µM | 6.65 µM | – | – | –
COCCn1cc(-c2nc(NCc3cccc(Cl)c3)c3cc(-c4c(C)noc4C)ccc3n2)cn1 | 0.092 µM | 1.87 µM | – | – | –
Cc1noc(C)c1-c1ccc2nc(N3CCN(CCN(C)C)CC3)nc(N3CCC3c3ccccc3)c2c1 (stereo unspecified) | 0.48 µM | 4.88 µM | – | – | –
Cc1noc(C)c1-c1ccc2[nH]c(=O)cc(NCc3cccc(Cl)c3)c2c1 | 0.055 µM | 1.8 µM | – | – | –
Cc1noc(C)c1-c1ccc2nc(N3CCN(C(=O)CO)CC3)nc(NCc3cccc(Cl)c3)c2c1 | 0.071 µM | 1.33 µM | – | – | –
Cc1oncc1-c1ccc2nc(N3CCN(CCN(C)C)CC3)nc(NCc3cccc(Cl)c3)c2c1 | 1.1 µM | 8.03 µM | – | – | –
Cc1noc(C)c1-c1ccc2nc(C(=O)NC3CCOCC3)nc(NCc3cccc(Cl)c3)c2c1 | 0.079 µM | 2.84 µM | – | – | –
CN(C)CCN1CCN(c2nc(NCc3cccc(Cl)c3)c3cc(-c4ccnc(O)c4)ccc3n2)CC1 | 9.1 µM | 17.3 µM | – | – | –
Cc1noc(C)c1-c1ccc2nc(Cl)nc(NCc3cccc(Cl)c3)c2c1 | – | 11.3 µM | – | – | –
Cc1noc(C)c1-c1ccc2c(NCc3cccc(Cl)c3)nc(N3CCN(CCN(C)C)CC3)nc2c1 | 0.61 µM | 1.87 µM | – | – | –
Cc1noc(C)c1-c1ccc2nc(N3CCN(CCN(C)C)CC3)nc(NCc3cccc(F)c3)c2c1 | 0.17 µM | 1.23 µM | – | – | –
Cc1noc(C)c1-c1ccc2nc(N3CCN(CCN(C)C)CC3)nc(NCc3cccs3)c2c1 | 0.15 µM | 1.62 µM | – | – | –
Cc1noc(C)c1-c1ccc2nc(N3CCN(CCN(C)C)CC3)nc(NCc3cncc(Cl)c3)c2c1 | 0.079 µM | 1.37 µM | – | – | –
Cc1noc(C)c1-c1ccc2nc(N3CCN(CCN(C)C)CC3)nc(NC3(c4cccc(Cl)c4)CC3)c2c1 | 0.086 µM | 1.6 µM | – | – | –
Cc1noc(C)c1-c1ccc2nc(-c3cnn(CCC#N)c3)nc(NCc3cccc(Cl)c3)c2c1 | 0.12 µM | 0.95 µM | – | – | –
Cc1noc(C)c1-c1ccc2nc(N3CCN(CCCN(C)C)CC3)nc(NCc3cccc(Cl)c3)c2c1 | 0.097 µM | 2.36 µM | – | – | –
Cc1noc(C)c1-c1ccc2nc(C(=O)NC3CCN(C)CC3)nc(NCc3cccc(Cl)c3)c2c1 | 0.08 µM | 1.02 µM | 9 ng/mL | 54 ng·h/mL | 4 h
Cc1n[nH]c(C)c1-c1ccc2nc(N3CCN(CCN(C)C)CC3)nc(NCc3cccc(Cl)c3)c2c1 | 1.5 µM | 2.85 µM | – | – | –
Cc1noc(C)c1-c1ccc2nc(N3CCN(C)CC3)nc(NCc3cccc(Cl)c3)c2c1 | 0.14 µM | 1.6 µM | – | – | –
Cc1noc(C)c1-c1ccc2nc(N3CCN(CCN(C)C)CC3)nc(N(C)Cc3cccc(Cl)c3)c2c1 | 0.27 µM | 5.5 µM | – | – | –
Cc1noc(C)c1-c1ccc2nc(N3CCCN(CCN(C)C)CC3)nc(NCc3cccc(Cl)c3)c2c1 | 0.15 µM | 2.1 µM | – | – | –
Cc1noc(C)c1-c1ccc2nc(N3CCN(CCN(C)C)CC3)nc(N3CCCCC3c3ccccc3)c2c1 (stereo unspecified) | 0.06 µM | 5.07 µM | – | – | –
Cc1noc(C)c1-c1ccc2nc(-c3cnn(CCO)c3)nc(NCc3cccc(Cl)c3)c2c1 | 0.095 µM | 1.67 µM | – | – | –
